For assay [1], the target named is Cytochrome c (Bos taurus) (UniProt P62894). Description: Induction of chemical modification in bovine heart cytochrome c in phosphate buffer assessed as appearance of new peak at 413 nm at 2 mM at pH 7.4 after overnight incubation by UV-vis spectrophotometry. The gist of the method: (§1)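 Cytochrome c (50 µM) incubated overnight at 37 °C, pH 7.4, with 2 mM BAMF or 2 mM aspirin in phosphate buffer. UV–vis spectra recorded about 350–600 nm (Soret and Q-band region) and compared with native protein.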

The target in assay [2] is Lysozyme C (Gallus gallus) (UniProt P00698). Briefly: Induction of chemical modification in chicken egg white lysozyme assessed as effect on enzyme activity at 0.3 to 1.2 mM by UV-vis spectrophotometry. In a few lines: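 Lysozyme (50 µM) modified overnight at 37 °C with 0.3, 0.6, 0.9 or 1.2 mM BAMF in 50 mM phosphate pH 7.4. Hydrolytic activity read turbidimetrically as the fall in A450 of a bacterial cell suspension over 1500 s. Specific activity plotted against BAMF concentration.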

Assay [3] deals with Cytochrome c (Bos taurus) (UniProt P62894). Briefly: Induction of chemical modification in bovine heart cytochrome c in phosphate buffer assessed as appearance of new peak at 414 nm at 2 mM at pH 7.4 after overnight incubation by UV-vis spectrophotometry. In a few lines:
as §1

The target is the same in assay [4]. Description: Induction of chemical modification in bovine heart cytochrome c assessed as exposure of hydrophobic core at 0.3 to 1.2 mM by ANS staining-based fluorescence assay. In a few lines:
(§2)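 Proteins (50 µM) modified overnight at 37 °C with BAMF (0.3–1.2 mM) in 50 mM phosphate pH 7.4, then measured at 5 µM. ANS was used at 16-fold over protein. Excitation 360 nm, emission 400–600 nm, slits 10 nm, 3 mm quartz cell. Blanks subtracted, each spectrum at least three times.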

The target is the same in assay [5]. Description: Induction of chemical modification in bovine heart cytochrome c assessed as denaturation temperature at 1.2 mM by UV-vis spectrophotometry (Tm = 56.5 +/- 0.1 degC).
Assay [6] shares this target. Briefly: Induction of chemical modification in bovine heart cytochrome c assessed as denaturation temperature at 0.9 mM by UV-vis spectrophotometry (Tm = 56.5 +/- 0.1 degC).
For assay [7] the target is unchanged. Description: Induction of chemical modification in bovine heart cytochrome c in phosphate buffer assessed as disappearance of peak at 530 nm and appearance of new peaks at 522 and 551 nm at pH 7.4 after overnight incubation by UV-vis spectrophotometry. The gist of the method:
as §1

Assay [8] shares this target. Description: Induction of chemical modification in bovine heart cytochrome c in phosphate buffer assessed as adduct formation at heme center at 2 mM at pH 7.4 after 1 hr by UV-vis spectrophotometry. In a few lines: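 Cytochrome c treated with 2 mM acetylating agent in phosphate buffer pH 7.4. Heme redox/reduction kinetics followed by absorbance at 550 nm over 1 h, with aspirin at 2 mM as the reference acetylating agent.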

The target is the same in assay [9]. Description: Induction of chemical modification in bovine heart cytochrome c assessed as change in negative peaks of at 282 nm and 289 nm of tyrosyl side chains at 0.3 to 1.2 mM by circular dichroism analysis. Background: Circular dichroism is widely used to follow secondary structure.
Assay [10] shares this target. Description: Induction of chemical modification in bovine heart cytochrome c assessed as additional peaks at 1.2 mM at pH 7.4 by ESI-MS spectroscopic technique.
Assay [11] has as its target Lysozyme C (Gallus gallus) (UniProt P00698). Briefly: Induction of chemical modification in chicken egg white lysozyme tertiary structure assessed as effect on adduct formation at 0.3 to 1.2 mM by circular dichroism analysis.
For assay [12], the target named is Cytochrome c (Bos taurus) (UniProt P62894). Description: Induction of chemical modification in bovine heart cytochrome c assessed as denaturation temperature at 0.6 mM by UV-vis spectrophotometry (Tm = 56.5 +/- 0.1 degC).
The target is the same in assay [13]. Description: Induction of chemical modification in bovine heart cytochrome c tertiary structure in phosphate buffer assessed as intact band at 695 nm at pH 7.4 after overnight incubation by UV-vis spectrophotometry. In a few lines: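 Cytochrome c modified overnight at 37 °C in 50 mM phosphate pH 7.4 with BAMF. UV–vis absorbance scanned 600–800 nm to monitor the 695 nm Met-80–heme ligand band, compared with native protein.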

Assay [14] shares this target. Description: Induction of chemical modification in bovine heart cytochrome c tertiary structure assessed as effect on adduct formation at 0.3 to 1.2 mM by circular dichroism analysis.
Assay [15] shares this target. Description: Induction of chemical modification in bovine heart cytochrome c assessed as denaturation temperature at 0.3 mM by UV-vis spectrophotometry (Tm = 56.5 +/- 0.1 degC).
The target of assay [16] is Lysozyme C (Gallus gallus) (UniProt P00698). Description: Induction of chemical modification in chicken egg white lysozyme assessed as exposure of hydrophobic core at 0.3 to 1.2 mM by ANS staining-based fluorescence assay. In a few lines: as §2

Activity calls are given as the source filed them. The rule behind the calls is not given here.

Chain of Lysozyme C (Gallus gallus) (P00698 whole entry): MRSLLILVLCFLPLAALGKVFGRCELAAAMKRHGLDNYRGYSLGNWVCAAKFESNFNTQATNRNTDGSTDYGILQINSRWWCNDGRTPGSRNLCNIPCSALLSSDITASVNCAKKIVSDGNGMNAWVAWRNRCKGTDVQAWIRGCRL
Chain of Cytochrome c (Bos taurus) (P62894 whole entry): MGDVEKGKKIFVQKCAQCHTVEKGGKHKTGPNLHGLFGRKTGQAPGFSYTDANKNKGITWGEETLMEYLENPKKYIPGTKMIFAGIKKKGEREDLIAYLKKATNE

In the case of `CC(=O)Oc1ccccc1C(=O)O`, in assay [1], the result was Active.

One may read the Tm as the temperature at which the thermal transition is half complete. With `CC(=O)OCc1ccc(COC(C)=O)o1`, the result in assay [2], in assay [4], in assay [9], in assay [11], in [13] and in assay [14] was inactive. Further, in assay [16], the outcome was inactive. Moreover, the result in assay [3], in assay [7], in [8] and in [10] was Active. The Tm in [5] stood at 53 °C; in [6], 53.8 °C; in [12], 54.7 °C; in assay [15], 54.8 °C.
